Here are results for three compounds from PMC9682045 (Biochemistry and Biophysics Reports, 2022).

Values joined by “and” are separate entries in the source; they are usually repeats but may differ in a detail not shown here. Equal entries are not always repeated. Bounds are passed on as bounds.

One series deals with HCoV 229E. In words: HCoV 229E qPCR assay in MRC5 cells. To be noted: read-out: HCoV 229E qPCR assay EC50, 200 TCID50, 2 days, viral RNA. It counts as cell-based, human coronavirus 229E. The gist of the method:
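MRC5 human fetal lung fibroblasts seeded at 20,000 cells/well received test compound (3-fold serial dilutions to 8 concentrations, duplicate wells) in cell assay medium and were infected with 200 TCID50 HCoV 229E. Viral RNA was quantified by qPCR following a previously published protocol. Uninfected untreated and infected untreated controls ran in parallel. Percentage inhibition was recorded; EC50 is the concentration giving 50% of maximal effect.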

Series [1] in a line: Cytotoxicity in the HCoV 229E CPE assay. To be noted: human, MRC5 cells, not infected. Format: cell-based. The gist of the method:
(§1)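 Uninfected MRC5 human fetal lung fibroblasts seeded at 20,000 cells/well; test compound in cell assay medium as 3-fold serial dilutions to 8 concentrations, duplicate wells. Untreated cell controls run in parallel. Cytotoxicity expressed as percentage viability, with CC50 derived from this.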

Series [2] can be described thus: Cytotoxicity in the HCoV 229E qPCR assay. Format: cell-based. To be noted: human, MRC5 cells, not infected. The gist of the method: as §1
The subject of series [3] is COVID-19-related lethality. To be noted: meta-regression, patients with MS and COVID-19, N = 5634, P = 0.035; cited from earlier work.
The conditions of series [4]: a patient with MS; cited from earlier work.

For `CCC(CC)COC(=O)[C@H](C)N[P@](=O)(OC[C@H]1O[C@@](C#N)(c2ccc3c(N)ncnn23)[C@H](O)[C@@H]1O)Oc1ccccc1` [Remdesivir (blinded), remdesivir], the EC50 with HCoV 229E was < 0.046 µM. Besides, in series [1], the CC50 at 3 days is > 100 µM. The cytotoxic concentration (CC50) at 2 days in series [2] was > 100 µM.
Regarding `C/C(O)=C(\C#N)C(=O)Nc1ccc(C(F)(F)F)cc1` [Teriflunomide, teriflunomide], in series [3], the “protective effect on COVID-19-related lethality (β)” value is −0.11. In series [1], the half-maximal cytotoxic concentration (CC50) at 3 days is > 100 µM. In addition, in series [4], the plasma concentration is 130 μM and 35 mg/L. For the same compound, the half-maximal cytotoxic concentration (CC50) at 2 days in series [2] is > 100 µM.
Consider `Cc1oncc1C(=O)Nc1ccc(C(F)(F)F)cc1` [Leflunomide, leflunomide], for which, in series [1], the CC50 at 3 days was > 100 µM. Moreover, in series [2], the CC50 at 2 days is > 100 µM.
